# Measurements from the array DNA melting data of Ke et al. (doi:10.1101/2024.01.08.574731).
# How the values were obtained:
# [1] = folding enthalpy; higher = less favourable; fluorescence melt of hairpins on a sequencing array, two-state fit; settings: sodium 0.088 M
# How it was run: (§1)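 Bootstrapped two-state fits yielded melting temperature and folding enthalpy for library hairpins. Cy3 fluorescence, with annealed Cy3 and quencher oligos, was imaged on a sequenced MiSeq flow cell in 50 mM Na-HEPES pH 8.0, 25 mM NaCl in 2.5 °C steps up to 60 °C, and normalised to pre-quench Cy3 and to control constructs. Four replicates were combined by inverse variance, and fitted temperatures were raised by 9.35 °C to match UV melts.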
# [2] = melting temperature; fluorescence melt of hairpins on a sequencing array, two-state fit, raised by 9.35 °C to match UV melts; settings: sodium 0.088 M
# How it was run: as §1
Sequence,folding enthalpy [1],Tm [2]
GGGGCCGGAAACGGCCTC (.(((((....))))).),-10.4 kcal/mol,69.2 °C
GGGGCGACGAAAGTCCCC (((..(((....)))))),-16.4 kcal/mol,56 °C
GGGGCGGCGAAAGCCCCC (((..(((....)))))),-16.6 kcal/mol,64 °C
GGGGCGGGAAACCACCCC ((((.((....)).)))),-52 kcal/mol,55 °C
GGGGCTACGAAAGTACCC (((..(((....)))))),-22.1 kcal/mol,48 °C
GGGGCTCCGAAAGGACCC (((..(((....)))))),-35.3 kcal/mol,56.9 °C
GGGGCTGCGAAAGCACCC (((..(((....)))))),-24.5 kcal/mol,62.5 °C
GGGGCTGGAAACAACCCC ((((.((....)).)))),-41.2 kcal/mol,49.2 °C
GGGGCTGGAAACAGCCTC (.(((((....))))).),-14.4 kcal/mol,59.8 °C
GGGGCTGGAAACAGCTCC ((.((((....)))).)),-28.5 kcal/mol,57.7 °C
GGGGCTGGAAACGGCTCC ((.((.(....).)).)),-38.7 kcal/mol,48.6 °C
GGGGGCGAAAGCCAACCC ((((((....)))..))),-17.9 kcal/mol,52.7 °C
GGGGGCGAAAGCCCACCC ((((((....)))..))),-10.1 kcal/mol,57.3 °C
GGGGGCGAAAGCCCGCCC ((((((....)))..))),-9.36 kcal/mol,55.6 °C
GGGGGCGGAAACGCCTCC ((.((((....)))).)),-24.1 kcal/mol,66.7 °C
GGGGGTCGAAAGACGCCC (((.(((....))).))),-21.5 kcal/mol,68.7 °C
GGGGGTGGAAACACCCTC (.(((((....))))).),-16.7 kcal/mol,64.5 °C
GGGGGTGGAAACATCCCC ((((.((....)).)))),-34.7 kcal/mol,56.8 °C
GGGGGTGGAAACGCTCCC (((.(.(....).).))),-25.9 kcal/mol,47.1 °C
GGGGTACGAAAGTAGCCC (((.(((....))).))),-42.7 kcal/mol,67.7 °C
GGGGTAGAAATACCCC ((((((....)))))),-34.9 kcal/mol,60.4 °C
GGGGTAGCGAAAGCTCCC (((..(((....)))))),-23.2 kcal/mol,58.4 °C
GGGGTAGGAAACTACCCC (((((((....))))))),-25.7 kcal/mol,67.2 °C

Sequence,folding enthalpy [1],Tm [2]
GGGGTCGAAAGACGACCC ((((((....)))..))),-19.6 kcal/mol,61.8 °C
GGGGTCGAAAGACGCCCC ((((((....)))..))),-13 kcal/mol,60.2 °C
GGGGTCGAAAGACGGCCC ((((((....)))..))),-22.1 kcal/mol,48.9 °C
GGGGTCGGAAACGACTCC ((.((((....)))).)),-34.4 kcal/mol,59.5 °C
GGGGTCGGAAACGGCCTC (.((.((....)).)).),-26.4 kcal/mol,51.5 °C
GGGGTGCGAAAGCATCCC (((.(((....))).))),-28.5 kcal/mol,68.4 °C
GGGGTGGGAAACCACTCC ((.((((....)))).)),-35.1 kcal/mol,54.6 °C
GGGGTGGGAAACCATCCC (((.(((....))).))),-41.7 kcal/mol,56.6 °C
GGGGTGGGAAACTACCCC (((((.(....).))))),-46.6 kcal/mol,55.8 °C
GGGGTGTCGAAAGACCCC (((..(((....)))))),-30.4 kcal/mol,58.7 °C
GGGGTTCGAAAGAAACCC (((.(((....))).))),-41.3 kcal/mol,59.5 °C
GGGGTTGGAAACAATCCC (((.(((....))).))),-42.4 kcal/mol,52.5 °C
GGGGTTGGAAACGACTCC ((.((.(....).)).)),-23.1 kcal/mol,41.6 °C
GGGGTTGGAAACGATCCC (((.(.(....).).))),-23 kcal/mol,39.1 °C
GGGTAACGAAAGTTCCCC (((.(((....))).))),-27.4 kcal/mol,50.6 °C
GGGTAAGGAAACTTATCC ((.((((....)))).)),-29.2 kcal/mol,40.1 °C
GGGTAAGGAAACTTGCCC (((.(((....))).))),-36.6 kcal/mol,50.5 °C
GGGTACCGAAAGGTCCC (((.(((....)))))),-24.2 kcal/mol,54.9 °C
GGGTACCGAAAGGTCCCC (((.(((....))).))),-22.9 kcal/mol,55.7 °C
GGGTACGAAAGTAGTCCC ((((((....)))..))),-20.8 kcal/mol,36.4 °C
GGGTACGAAAGTATACCC ((((((....)))..))),-25.9 kcal/mol,43.9 °C
GGGTACGAAAGTATTCCC ((((((....)))..))),-20.4 kcal/mol,35.5 °C
GGGTAGAAATACCC (((((....))))),-23.1 kcal/mol,47.9 °C

Sequence,folding enthalpy [1],Tm [2]
GGGTAGCCGAAAGGCCCC (((..(((....)))))),-16.1 kcal/mol,54 °C
GGGTAGCGAAAGCTTCCC (((.(((....))).))),-36.5 kcal/mol,56.6 °C
GGGTAGGGAAACCTGCCC (((.(((....))).))),-45 kcal/mol,55.7 °C
GGGTATGGAAACATGCTC (.(.(((....))).).),-23.1 kcal/mol,33.4 °C
GGGTCACCGAAAGGTCCC (((..(((....)))))),-17.1 kcal/mol,38.9 °C
GGGTCACGAAAGTGTCCC (((.(((....))).))),-39.8 kcal/mol,59.6 °C
GGGTCAGGAAACTGGTCC ((..(((....)))..)),-30.1 kcal/mol,39.9 °C
GGGTCCCGAAAGGGTCCC (((.(((....))).))),-31 kcal/mol,64.9 °C
GGGTCCGAAAGGAACCCC ((((((....)))..))),-13.9 kcal/mol,61.7 °C
GGGTCCGAAAGGAATCCC ((((((....)))..))),-22.1 kcal/mol,46.7 °C
GGGTCCGAAAGGACTCCC ((((((....)))..))),-11 kcal/mol,50.6 °C
GGGTCCGAAAGGAGGCCC ((((((....)))..))),-18.7 kcal/mol,50.3 °C
GGGTCCGGAAACGGGCTC (.(.(((....))).).),-21.3 kcal/mol,50.5 °C
GGGTCGCCGAAAGGCCCC (((..(((....)))))),-11.1 kcal/mol,46.4 °C
GGGTCGCGAAAGCGTCCC (((.(((....))).))),-29 kcal/mol,67.1 °C
GGGTCTCGAAAGAGTCCC (((.(((....))).))),-36.9 kcal/mol,53.8 °C
GGGTCTTCGAAAGAACCC (((..(((....)))))),-29.2 kcal/mol,40.6 °C
GGGTGAGGAAACTCACTC (.(((((....))))).),-17.8 kcal/mol,53.9 °C
GGGTGAGGAAACTCGCTC (.(.(((....))).).),-21.6 kcal/mol,38.1 °C
GGGTGCGAAAGCAAACCC ((((((....)))..))),-29.3 kcal/mol,55.9 °C
GGGTGCGAAAGCAAGCCC ((((((....)))..))),-23.1 kcal/mol,53.8 °C
GGGTGCGGAAACGCGCTC (.(.(((....))).).),-16.5 kcal/mol,57.2 °C
GGGTGCTCGAAAGAGCCC (((..(((....)))))),-17.7 kcal/mol,52.6 °C

Sequence,folding enthalpy [1],Tm [2]
GGGTGGACGAAAGTCCCC (((..(((....)))))),-12.4 kcal/mol,49.7 °C
GGGTGGGGAAACCCACTC (.(((((....))))).),-16.7 kcal/mol,53 °C
GGGTGGGGAAACCCGCTC (.(.(((....))).).),-17.7 kcal/mol,49.1 °C
GGGTGGGGAAACCCGTCC ((..(((....)))..)),-19 kcal/mol,48.8 °C
GGGTGTCGAAAGACCCC (((.(((....)))))),-35.6 kcal/mol,56.4 °C
GGGTGTCGAAAGACCCCC (((.(((....))).))),-24.2 kcal/mol,56.4 °C
GGGTGTCGAAAGACTCCC (((.(((....))).))),-42.3 kcal/mol,58.3 °C
GGGTGTGGAAACACGTCC ((..(((....)))..)),-13.6 kcal/mol,40.1 °C
GGGTTACCGAAAGGTCCC (((..(((....)))))),-19.4 kcal/mol,41 °C
GGGTTAGGAAACCAACCC (((((.(....).))))),-33.9 kcal/mol,45.6 °C
GGGTTAGGAAACTAGCCC (((.(((....))).))),-24.3 kcal/mol,49 °C
GGGTTCGAAAGAAACCC ((((((....))).))),-34.7 kcal/mol,54.4 °C
GGGTTCGAAAGAAGACCC ((((((....)))..))),-21.2 kcal/mol,41.8 °C
GGGTTCGGAAACAAACCC (((((.(....).))))),-29.8 kcal/mol,43 °C
GGGTTGAAAAACCC (((((....))))),-29.5 kcal/mol,55.5 °C
GGGTTGACGAAAGTCCCC (((..(((....)))))),-20.6 kcal/mol,42.5 °C
GGGTTGCGAAAGCATCCC (((.(((....))).))),-34.1 kcal/mol,59.1 °C
GGGTTGGGAAACCAACTC (.(((((....))))).),-21.9 kcal/mol,49.7 °C
GGGTTGGGAAACCAGCCC (((.(((....))).))),-46.6 kcal/mol,56 °C
GGGTTGGGAAACCGATCC ((.(.((....)).).)),-16.3 kcal/mol,40.3 °C
GGGTTTCCGAAAGGACCC (((..(((....)))))),-19.3 kcal/mol,40.6 °C
GGGTTTTCGAAAGAACCC (((..(((....)))))),-31.8 kcal/mol,43.6 °C
